{"source": "paper PMC5325675", "about": "(Molecular cell, 2017)", "key": {"[1]": {"molecular_target": "T1, PTP1BYAYA (Homo sapiens, UniProt P18031, Y152A/Y153A)", "T1 sequence (P18031 1-301 Y152A/Y153A)": "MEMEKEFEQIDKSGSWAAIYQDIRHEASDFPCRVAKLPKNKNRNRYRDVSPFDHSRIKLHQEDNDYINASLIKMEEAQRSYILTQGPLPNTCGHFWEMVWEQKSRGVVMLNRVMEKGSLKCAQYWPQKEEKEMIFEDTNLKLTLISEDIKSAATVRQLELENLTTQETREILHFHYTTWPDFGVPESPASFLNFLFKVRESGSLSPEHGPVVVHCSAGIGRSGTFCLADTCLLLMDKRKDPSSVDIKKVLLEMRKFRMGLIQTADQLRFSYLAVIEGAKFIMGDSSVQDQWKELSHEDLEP", "test": "pNPP activity assay with TCS401", "assay_type": "biochemical", "method_in_brief": "(§1)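 Freshly prepared enzyme (0.15 µM) in 50 mM HEPES pH 7.5, 150 mM NaCl, 0.5 mM TCEP was run with pNPP (0-6000 µM), with or without test compound at 100 or 300 µM (0.4 or 1.2% DMSO). Reactions ran 30 min at 30°C, were stopped with 0.5 M NaOH and read at 405 nm, minus no-enzyme blanks. Km came from Michaelis-Menten fits and Ki from Km,obs = Km(1+[I]/Ki). Duplicates, repeated 3-6 times.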"}, "[2]": {"molecular_target": "T2, PTP1BL192A (Homo sapiens, UniProt P18031, L192A)", "T2 sequence (P18031 1-301 L192A)": "T1 sequence (P18031 1-301 Y152A/Y153A) with A152Y, A153Y, L192A", "test": "Fluorescence affinity measurement, PTP1BL192A", "details": "binding to PTP1BL192A", "method_in_brief": "(§2)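 Human PTP1B catalytic domain (residues 1-301; Δ7 is 1-284) was expressed in E. coli BL21(DE3) RIL and the His-tag removed with TEV. Protein at 2.5 µM in 50 mM HEPES pH 7.5, 150 mM NaCl, 0.5 mM TCEP was titrated with test compound (0-140 µM), with a DMSO-only control. Fluorescence was read at excitation 280 nm, emission 300-550 nm. KD came from a quadratic single-site fit; triplicate.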"}, "[3]": {"molecular_target": "T3, PTP1BP185G (Homo sapiens, UniProt P18031, P185G)", "T3 sequence (P18031 1-301 P185G)": "T1 sequence (P18031 1-301 Y152A/Y153A) with A152Y, A153Y, P185G", "test": "Fluorescence affinity measurement, PTP1BP185G", "details": "binding to PTP1BP185G (catalytically dead variant)", "method_in_brief": "as §2"}, "[4]": {"molecular_target": "T4, PTP1BΔ7 (residues 1-284) (Homo sapiens, UniProt P18031)", "T4 sequence (P18031 1-284)": "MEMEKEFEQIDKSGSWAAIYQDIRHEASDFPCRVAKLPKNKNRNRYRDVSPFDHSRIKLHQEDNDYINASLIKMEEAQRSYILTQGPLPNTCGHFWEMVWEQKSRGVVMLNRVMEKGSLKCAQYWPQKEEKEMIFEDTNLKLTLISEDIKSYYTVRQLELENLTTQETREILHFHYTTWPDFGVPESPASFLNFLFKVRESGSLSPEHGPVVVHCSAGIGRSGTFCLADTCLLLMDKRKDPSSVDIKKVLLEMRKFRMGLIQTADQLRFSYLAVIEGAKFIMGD", "test": "Fluorescence affinity measurement, PTP1BΔ7", "details": "binding to PTP1BΔ7", "method_in_brief": "as §2"}, "[5]": {"molecular_target": "T5, PTP1BT178A (Homo sapiens, UniProt P18031, T178A)", "T5 sequence (P18031 1-301 T178A)": "T1 sequence (P18031 1-301 Y152A/Y153A) with A152Y, A153Y, T178A", "test": "Fluorescence affinity measurement, PTP1BT178A", "details": "binding to PTP1BT178A", "method_in_brief": "as §2"}, "[6]": {"molecular_target": "T6, PTP1BΔ7 (Homo sapiens, UniProt P18031)", "T6 sequence (P18031 1-284)": "T4 sequence (P18031 1-284)", "test": "pNPP activity assay with TCS401", "assay_type": "biochemical", "method_in_brief": "as §1"}, "[7]": {"molecular_target": "T7, PTP1B (residues 1-301) (Homo sapiens, UniProt P18031)", "T7 sequence (P18031 1-301)": "T1 sequence (P18031 1-301 Y152A/Y153A) with A152Y, A153Y", "test": "Fluorescence affinity measurement of inhibitor binding to PTP1B", "details": "binding to PTP1B (wt, 1-301); Table S1"}, "[8]": {"molecular_target": "T8, PTP1BN193A (Homo sapiens, UniProt P18031, N193A)", "T8 sequence (P18031 1-301 N193A)": "T1 sequence (P18031 1-301 Y152A/Y153A) with A152Y, A153Y, N193A", "test": "Fluorescence affinity measurement, PTP1BN193A", "details": "binding to PTP1BN193A", "method_in_brief": "as §2"}, "[9]": {"molecular_target": "T8, PTP1BN193A", "test": "pNPP activity assay with TCS401", "assay_type": "biochemical", "method_in_brief": "as §1"}, "[10]": {"molecular_target": "T9, PTP1BYAYA (Y152AY153A) (Homo sapiens, UniProt P18031, Y152A/Y153A)", "T9 sequence (P18031 1-301 Y152A/Y153A)": "T1 sequence (P18031 1-301 Y152A/Y153A)", "test": "Fluorescence affinity measurement, PTP1BYAYA", "details": "binding to PTP1BYAYA", "method_in_brief": "as §2"}}, "note": "Positions count from the first letter of the chain named."}
{"smiles": "O=C(O)C(=O)Nc1sc2c(c1C(=O)O)CCNC2", "note": "[TCS401]", "values": [{"measurement": "Ki (competition between substrate and TCS401) compared with PTP1B", "setting": "[1]", "value": "higher Ki values"}, {"measurement": "Kd", "setting": "[2]", "value": "39 ± 6", "unit": "µM"}, {"measurement": "Kd", "setting": "[3]", "value": "20 ± 0.6", "unit": "µM"}, {"measurement": "Kd", "setting": "[4]", "value": "33 ± 6", "unit": "µM"}, {"measurement": "Kd", "setting": "[5]", "value": "45 ± 3.5", "unit": "µM"}, {"measurement": "Ki (competition between substrate and TCS401) compared with PTP1B", "setting": "[6]", "value": "higher Ki values"}, {"measurement": "Kd", "setting": "[7]", "value": "~26", "unit": "µM"}, {"measurement": "Kd", "setting": "[8]", "value": "37 ± 4", "unit": "µM"}, {"measurement": "Ki (competition between substrate and TCS401) compared with PTP1B", "setting": "[9]", "value": "higher Ki values"}, {"measurement": "Kd", "setting": "[10]", "value": "26 ± 3", "unit": "µM"}]}
